Assays:
[1] = molecular target: MAP kinase-activated protein kinase 2 (Homo sapiens, UniProt P49137)
[2] = Antiinflammatory activity in human PBMC cells assessed as inhibition of LPS induced IL-6 production preincubated for 1 hr followed by LPS stimulation and measured after 16 hrs by MSD analysis; type: functional, cell-based
In short: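 Human PBMCs were pretreated with compound for 1 h (<1% DMSO final), then stimulated with LPS 100 ng/ml at 37°C. Cytokines in culture media were read by MSD 4-plex: TNFα at 4 h; IL-1β, IL-6 and IL-8 at 16 h. Data are means ±S.E.M. of two independent experiments in duplicate, three donors. IC50 by 4-parameter nonlinear regression.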

[3] = Unbound plasma concentration in po dosed LPS-induced Lewis rat model at ED80 concentration measured after 5.5 hrs of initial dose by LC-MS/MS analysis; type: ADME, organism-based; details: in vivo
In short: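 Male Lewis rats (225-250 g, 5 per group) were fasted 18 h, then dosed orally at 0.2-60 mg/kg as a suspension in 0.5% methylcellulose/0.025% Tween 20. LPS 1 mg/kg was given i.v. 4 h later. Blood was taken by cardiac puncture 90 min after LPS. Serum TNFα was read by ELISA and drug by LC-MS/MS, three independent experiments. 4-parameter fit. Unbound values were corrected with measured rat plasma protein binding.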

[4] = Cmax in Sprague-Dawley rat at 3 mg/kg, po measured upto 24 hrs by […] analysis; type: ADME, organism-based; details: in vivo
In short: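 Male Sprague-Dawley rats (275-300 g), carotid-catheterized and acclimated overnight. Dosing was i.v. at 1 mpk (n=2) in 70% saline/20% PEG-400/10% ethanol, or oral at 3 mpk (n=3) as a suspension in 0.5% HPMC/Tween. Plasma drug was measured by LC-MS/MS. Cmax and Tmax were read from individual profiles. t½ came from the terminal log-linear slope and AUC by the linear trapezoidal rule. CL = dose/AUC0-∞, Vdss = CL×MRT, F = dose-normalized AUC po/iv.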

[5] = Inhibition of TNF alpha production in LPS induced human PBMC cells preincubated with compound for 1 hr followed by LPS induction and measured after 16 hrs by MSD analysis; type: functional, cell-based
[6] = Inhibition of MK2 activity in LPS induced human U937 cells preincubated with compound for 1 hr followed by LPS induction and measured after 30 mins by Western blot analysis; type: functional, cell-based; details: u-937
In short: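 U937 cells were pretreated with compound for 1 h, then stimulated with LPS 100 ng/ml for 30 min at 37°C. Lysates were run on SDS-PAGE and Western blotted for p-Ser78-HSP27 and total HSP27, detected with fluorescent secondary antibodies and LiCor scanning. The phospho/total ratio was expressed against the LPS-only control. Single experiment repeated three times. 4-parameter fit.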

[7] = AUC in chronic SCW-induced arthritis Lewis rat model plasma at ED50 concentration; type: ADME, cell-free
In short: (§1)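 Female Lewis rats (125-140 g) received a single i.p. streptococcal cell wall injection. Animals showing the acute phase were pooled, 4-8 per group over three experiments. Dosing was oral gavage b.i.d., days 10-21, in methylcellulose-Tween-20 vehicle. Hind paw volume was read by displacement plethysmometer on day 21, as % inhibition of swelling. Plasma was sampled up to 11 h after the last dose, 3 rats per dose. ED values came from fitted curves.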

[8] = Cmax in chronic SCW-induced arthritis Lewis rat model plasma at ED80 concentration; type: ADME, cell-free
In short: as §1

Sequence of MAP kinase-activated protein kinase 2 (P49137 whole entry, looked up): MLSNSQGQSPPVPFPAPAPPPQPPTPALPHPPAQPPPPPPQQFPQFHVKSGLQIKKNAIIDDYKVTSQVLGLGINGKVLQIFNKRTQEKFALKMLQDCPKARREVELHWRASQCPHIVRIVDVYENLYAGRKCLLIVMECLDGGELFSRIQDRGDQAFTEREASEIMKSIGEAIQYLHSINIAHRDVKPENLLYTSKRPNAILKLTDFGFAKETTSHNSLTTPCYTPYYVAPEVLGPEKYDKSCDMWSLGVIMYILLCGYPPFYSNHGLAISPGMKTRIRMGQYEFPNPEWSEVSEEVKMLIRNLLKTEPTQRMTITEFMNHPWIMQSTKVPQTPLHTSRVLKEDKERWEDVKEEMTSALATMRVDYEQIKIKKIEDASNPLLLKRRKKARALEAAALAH

`Cc1ccc(-c2ccc3c(ccc4sc5c(c43)NC[C@@H](C)NC5=O)n2)cn1` showed a T1/2 [1] of 2.43 min, an IC50 [2] of 1.4 µM and a Cp(f) [3] of 0.34 µM. The Cmax [4] was 0.66 µM, the IC50 [5] was 0.16 µM and the IC50 [6] was 0.201 µM. The AUC [7] was 34 µM·h and the Cmax [8] was 28 µM.

— ChEMBL document CHEMBL5678801, “A benzothiophene inhibitor of mitogen-activated protein kinase-activated protein kinase 2 inhibits tumor necrosis factor alpha production and has oral anti-inflammatory efficacy in acute and chronic models of inflammation” (J Pharmacol Exp Ther, 2010)
